In series [1] the target is Genome polyprotein (Hepatitis C virus genotype 1b (isolate Con1) (HCV)) (UniProt Q9WMX2). Nature of the series: Inhibition of NS5A in HCV genotype 1b Con1 infected in HB1 replicon cells assessed as decrease in viral replication by TaqMan-based assay. Format: cell-based.
Series [2] concerns the target Genome polyprotein (Hepatitis C virus genotype 3a (isolate NZL1) (HCV)) (UniProt Q81258). In words: Inhibition of NS5A in HCV genotype 3a NZL1 infected in HB1 replicon cells assessed as decrease in viral replication by TaqMan-based assay. In kind it is cell-based. A general note: In antiviral work, replicon cells carry a viral genome segment that copies itself.
In series [3] the target is T1, Nonstructural protein 5A (Hepatitis C virus) (UniProt Q5L478).
T1 sequence (whole entry): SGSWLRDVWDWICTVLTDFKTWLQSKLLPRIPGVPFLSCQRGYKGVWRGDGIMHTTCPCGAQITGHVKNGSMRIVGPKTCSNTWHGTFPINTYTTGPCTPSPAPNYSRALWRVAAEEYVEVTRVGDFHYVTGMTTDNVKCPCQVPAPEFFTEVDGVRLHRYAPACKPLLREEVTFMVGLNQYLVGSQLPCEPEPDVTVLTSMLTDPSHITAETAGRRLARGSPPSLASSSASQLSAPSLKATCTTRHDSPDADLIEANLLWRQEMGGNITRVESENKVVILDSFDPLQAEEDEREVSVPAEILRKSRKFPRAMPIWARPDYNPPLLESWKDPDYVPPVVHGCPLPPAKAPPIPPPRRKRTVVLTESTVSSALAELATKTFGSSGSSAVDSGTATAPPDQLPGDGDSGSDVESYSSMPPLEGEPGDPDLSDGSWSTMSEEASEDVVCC
Nature of the series: Inhibition of NS5A in HCV genotype 1a infected in HuH7 replicon cells assessed as decrease in viral replication after 3 days by RT-PCR method. In kind it is cell-based. The note with it: Hepatitis C virus subtype 1a.

The target of series [4] is T1, Nonstructural protein 5A (Hepatitis C virus). In words: Inhibition of NS5A in HCV genotype 1b infected in HuH7 replicon cells assessed as decrease in viral replication after 3 days by RT-PCR method. Format: cell-based. As to conditions: Hepatitis C virus subtype 1b.
Series [5] has the same target. Nature of the series: Inhibition of NS5A L31M mutant in HCV genotype 2b infected in HuH7 replicon cells assessed as decrease in viral replication after 3 days by RT-PCR method. In kind it is cell-based. As to conditions: Hepatitis C virus subtype 2b.
Series [6] shares this target. Nature of the series: Inhibition of NS5A in HCV genotype 3a infected in HuH7 replicon cells assessed as decrease in viral replication after 3 days by RT-PCR method. Format: cell-based. The note with it: Hepatitis C virus subtype 3a.
The target is the same in series [7]. In words: Inhibition of NS5A in HCV genotype 4a infected in HuH7 replicon cells assessed as decrease in viral replication after 3 days by RT-PCR method. Format: cell-based. As to conditions: Hepatitis C virus subtype 4a.
In series [8] the test system is T2, Nonstructural protein 5A (Hepatitis C virus), Q5L478 [Y93H].
T2 sequence (whole entry): T1 sequence (whole entry) with Y93H
Nature of the series: Inhibition of NS5A Y93H mutant in HCV genotype 1a infected in HuH7 replicon cells assessed as decrease in viral replication after 3 days by RT-PCR method. In kind it is cell-based. As to conditions: Hepatitis C virus subtype 1a.

For series [9], the target named is T1, Nonstructural protein 5A (Hepatitis C virus). Nature of the series: Inhibition of NS5A L31V mutant in HCV genotype 1a infected in HuH7 replicon cells assessed as decrease in viral replication after 3 days by RT-PCR method. Format: cell-based. As to conditions: Hepatitis C virus subtype 1a.
Series [10] is described as follows: Half life in Wistar Han rat at 2 mg/kg, iv by LC/MS method. In kind it is ADME, organism-based. As to conditions: in vivo. The procedure, abridged: (§1)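 Male Wistar Han rats, two per group, dosed IV at 2 mg/kg in 60% PEG200. Plasma was obtained by centrifuging the blood, and compound concentrations were measured by LC/MS.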
The nature of series [11]: Half life in Beagle dog at 1 mg/kg, iv by LC/MS method. In kind it is ADME, organism-based, Canis lupus familiaris. As to conditions: in vivo. The procedure, abridged: (§2)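 Beagle dogs, two animals per group, dosed IV at 1 mg/kg in 60% PEG200. Plasma was prepared from collected blood by centrifugation, and compound was quantified by LC/MS.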
Series [12] is described as follows: Clearance in Wistar Han rat at 2 mg/kg, iv by LC/MS method. In kind it is ADME, organism-based. As to conditions: in vivo. The procedure, abridged:
as §1

A short description of series [13]: Clearance in Beagle dog at 1 mg/kg, iv by LC/MS method. Format: ADME, organism-based, Canis lupus familiaris. The note with it: in vivo. The procedure, abridged: as §2
Series [14] in a line: AUC in Wistar Han rat at 10 mg/kg, po by LC/MS method. Format: ADME, organism-based. As to conditions: in vivo. The procedure, abridged: (§3)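 Male Wistar Han rats, two per dosing group, dosed orally at 10 mg/kg in 10% TWEEN. Plasma was separated from collected blood by centrifugation and analysed by LC/MS.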
Series [15] in a line: AUC in Beagle dog at 5 mg/kg, po by LC/MS method. In kind it is ADME, organism-based, Canis lupus familiaris. As to conditions: in vivo. The procedure, abridged:
(§4)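 Beagle dogs, two animals per dosing group. Oral dose was given in 10% TWEEN. Blood was collected and spun to plasma, and plasma compound levels were measured by LC/MS.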

The nature of series [16]: Cmax in Wistar Han rat at 10 mg/kg, po by LC/MS method. As to conditions: in vivo. Also on record: dose 10 mg/kg, route oral. In kind it is ADME, organism-based. The procedure, abridged:
as §3

Series [17] can be described thus: Cmax in Beagle dog at 5 mg/kg, po by LC/MS method. In kind it is ADME, organism-based, Canis lupus familiaris. Also on record: dose 5 mg/kg, route oral. The note with it: in vivo. The gist of the method:
as §4

The nature of series [18]: Drug level in Wistar Han rat at 10 mg/kg, po measured at 24 hrs by LC/MS method. In kind it is ADME, organism-based. The note with it: in vivo, read-out: Drug uptake. The procedure, abridged:
as §3

The nature of series [19]: Drug level in Beagle dog at 5 mg/kg, po measured at 24 hrs by LC/MS method. Format: ADME, organism-based, Canis lupus familiaris. The note with it: in vivo, read-out: Drug uptake. The procedure, abridged:
as §4

Series [20] can be described thus: Oral bioavailability in Wistar Han rat at 10 mg/kg by LC/MS method. Format: ADME, organism-based. The note with it: in vivo. The procedure, abridged:
as §3

The nature of series [21]: Oral bioavailability in Beagle dog at 5 mg/kg by LC/MS method. Format: ADME, organism-based, Canis lupus familiaris. As to conditions: in vivo. The procedure, abridged:
as §4

Series [22] is described as follows: Tmax in Wistar Han rat at 10 mg/kg, po by LC/MS method. Format: ADME, organism-based. The note with it: in vivo. The gist of the method: as §3
Series [23] is described as follows: MRT in Wistar Han rat at 10 mg/kg, po by LC/MS method. In kind it is ADME, organism-based. As to conditions: in vivo. The procedure, abridged: as §3
Series [24] can be described thus: AUC in Wistar Han rat at 100 mg/kg, po by LC/MS method. In kind it is ADME, organism-based. The note with it: in vivo. The procedure, abridged: (§5)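 Single rising oral dose study in fed male Wistar Han rats, dosed PO in 10% TWEEN at the indicated doses. Plasma was obtained by centrifuging the blood, and compound levels were determined by LC/MS.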
Series [25] can be described thus: Cmax in Wistar Han rat at 100 mg/kg, po by LC/MS method. As to conditions: in vivo. In kind it is ADME, organism-based. More on the design: dose 100 mg/kg, route oral. The procedure, abridged:
as §5

Series [26] is described as follows: Drug level in Wistar Han rat at 100 mg/kg, po measured at 24 hrs by LC/MS method. The note with it: in vivo, read-out: Drug uptake. Format: ADME, organism-based. The procedure, abridged:
as §5

Series [27] can be described thus: Tmax in Wistar Han rat at 100 mg/kg, po by LC/MS method. In kind it is ADME, organism-based. The note with it: in vivo. The gist of the method: as §5
A short description of series [28]: MRT in Wistar Han rat at 100 mg/kg, po by LC/MS method. In kind it is ADME, organism-based. As to conditions: in vivo. The procedure, abridged: as §5
The nature of series [29]: AUC in Wistar Han rat at 300 mg/kg, po by LC/MS method. Format: ADME, organism-based. As to conditions: in vivo. The gist of the method:
as §5

Series [30] can be described thus: Cmax in Wistar Han rat at 300 mg/kg, po by LC/MS method. The note with it: in vivo. In kind it is ADME, organism-based. More on the design: dose 300 mg/kg, route oral. The procedure, abridged: as §5
Series [31] is described as follows: Drug level in Wistar Han rat at 300 mg/kg, po measured at 24 hrs by LC/MS method. In kind it is ADME, organism-based. As to conditions: in vivo, read-out: Drug uptake. The gist of the method: as §5
Series [32] in a line: Tmax in Wistar Han rat at 300 mg/kg, po by LC/MS method. Format: ADME, organism-based. The note with it: in vivo. The procedure, abridged: as §5
Series [33] can be described thus: MRT in Wistar Han rat at 300 mg/kg, po by LC/MS method. In kind it is ADME, organism-based. The note with it: in vivo. The procedure, abridged: as §5

Broadly, the EC90 is the point of the concentration-response curve where the effect stands at 90%. By half-life is commonly meant the time needed for the level to fall by half in the phase considered. Lower therefore signals fast loss. For orientation: clearance means the rate of elimination divided by the concentration. Read a high clearance as a high capacity for elimination. For orientation: AUC means the area under the concentration-time curve, a measure of exposure. As usually defined, the Cmax is the highest concentration seen after dosing. By bioavailability is commonly meant dose-corrected exposure relative to a reference, in per cent. As usually defined, the Tmax is the time from dosing to the highest level. Usually MRT stands for the average time that molecules of a dose stay in the body.

Numbering of substitutions follows the chain as printed.

Sequence of Genome polyprotein (Hepatitis C virus genotype 1b (isolate Con1) (HCV)) (Q9WMX2 whole entry): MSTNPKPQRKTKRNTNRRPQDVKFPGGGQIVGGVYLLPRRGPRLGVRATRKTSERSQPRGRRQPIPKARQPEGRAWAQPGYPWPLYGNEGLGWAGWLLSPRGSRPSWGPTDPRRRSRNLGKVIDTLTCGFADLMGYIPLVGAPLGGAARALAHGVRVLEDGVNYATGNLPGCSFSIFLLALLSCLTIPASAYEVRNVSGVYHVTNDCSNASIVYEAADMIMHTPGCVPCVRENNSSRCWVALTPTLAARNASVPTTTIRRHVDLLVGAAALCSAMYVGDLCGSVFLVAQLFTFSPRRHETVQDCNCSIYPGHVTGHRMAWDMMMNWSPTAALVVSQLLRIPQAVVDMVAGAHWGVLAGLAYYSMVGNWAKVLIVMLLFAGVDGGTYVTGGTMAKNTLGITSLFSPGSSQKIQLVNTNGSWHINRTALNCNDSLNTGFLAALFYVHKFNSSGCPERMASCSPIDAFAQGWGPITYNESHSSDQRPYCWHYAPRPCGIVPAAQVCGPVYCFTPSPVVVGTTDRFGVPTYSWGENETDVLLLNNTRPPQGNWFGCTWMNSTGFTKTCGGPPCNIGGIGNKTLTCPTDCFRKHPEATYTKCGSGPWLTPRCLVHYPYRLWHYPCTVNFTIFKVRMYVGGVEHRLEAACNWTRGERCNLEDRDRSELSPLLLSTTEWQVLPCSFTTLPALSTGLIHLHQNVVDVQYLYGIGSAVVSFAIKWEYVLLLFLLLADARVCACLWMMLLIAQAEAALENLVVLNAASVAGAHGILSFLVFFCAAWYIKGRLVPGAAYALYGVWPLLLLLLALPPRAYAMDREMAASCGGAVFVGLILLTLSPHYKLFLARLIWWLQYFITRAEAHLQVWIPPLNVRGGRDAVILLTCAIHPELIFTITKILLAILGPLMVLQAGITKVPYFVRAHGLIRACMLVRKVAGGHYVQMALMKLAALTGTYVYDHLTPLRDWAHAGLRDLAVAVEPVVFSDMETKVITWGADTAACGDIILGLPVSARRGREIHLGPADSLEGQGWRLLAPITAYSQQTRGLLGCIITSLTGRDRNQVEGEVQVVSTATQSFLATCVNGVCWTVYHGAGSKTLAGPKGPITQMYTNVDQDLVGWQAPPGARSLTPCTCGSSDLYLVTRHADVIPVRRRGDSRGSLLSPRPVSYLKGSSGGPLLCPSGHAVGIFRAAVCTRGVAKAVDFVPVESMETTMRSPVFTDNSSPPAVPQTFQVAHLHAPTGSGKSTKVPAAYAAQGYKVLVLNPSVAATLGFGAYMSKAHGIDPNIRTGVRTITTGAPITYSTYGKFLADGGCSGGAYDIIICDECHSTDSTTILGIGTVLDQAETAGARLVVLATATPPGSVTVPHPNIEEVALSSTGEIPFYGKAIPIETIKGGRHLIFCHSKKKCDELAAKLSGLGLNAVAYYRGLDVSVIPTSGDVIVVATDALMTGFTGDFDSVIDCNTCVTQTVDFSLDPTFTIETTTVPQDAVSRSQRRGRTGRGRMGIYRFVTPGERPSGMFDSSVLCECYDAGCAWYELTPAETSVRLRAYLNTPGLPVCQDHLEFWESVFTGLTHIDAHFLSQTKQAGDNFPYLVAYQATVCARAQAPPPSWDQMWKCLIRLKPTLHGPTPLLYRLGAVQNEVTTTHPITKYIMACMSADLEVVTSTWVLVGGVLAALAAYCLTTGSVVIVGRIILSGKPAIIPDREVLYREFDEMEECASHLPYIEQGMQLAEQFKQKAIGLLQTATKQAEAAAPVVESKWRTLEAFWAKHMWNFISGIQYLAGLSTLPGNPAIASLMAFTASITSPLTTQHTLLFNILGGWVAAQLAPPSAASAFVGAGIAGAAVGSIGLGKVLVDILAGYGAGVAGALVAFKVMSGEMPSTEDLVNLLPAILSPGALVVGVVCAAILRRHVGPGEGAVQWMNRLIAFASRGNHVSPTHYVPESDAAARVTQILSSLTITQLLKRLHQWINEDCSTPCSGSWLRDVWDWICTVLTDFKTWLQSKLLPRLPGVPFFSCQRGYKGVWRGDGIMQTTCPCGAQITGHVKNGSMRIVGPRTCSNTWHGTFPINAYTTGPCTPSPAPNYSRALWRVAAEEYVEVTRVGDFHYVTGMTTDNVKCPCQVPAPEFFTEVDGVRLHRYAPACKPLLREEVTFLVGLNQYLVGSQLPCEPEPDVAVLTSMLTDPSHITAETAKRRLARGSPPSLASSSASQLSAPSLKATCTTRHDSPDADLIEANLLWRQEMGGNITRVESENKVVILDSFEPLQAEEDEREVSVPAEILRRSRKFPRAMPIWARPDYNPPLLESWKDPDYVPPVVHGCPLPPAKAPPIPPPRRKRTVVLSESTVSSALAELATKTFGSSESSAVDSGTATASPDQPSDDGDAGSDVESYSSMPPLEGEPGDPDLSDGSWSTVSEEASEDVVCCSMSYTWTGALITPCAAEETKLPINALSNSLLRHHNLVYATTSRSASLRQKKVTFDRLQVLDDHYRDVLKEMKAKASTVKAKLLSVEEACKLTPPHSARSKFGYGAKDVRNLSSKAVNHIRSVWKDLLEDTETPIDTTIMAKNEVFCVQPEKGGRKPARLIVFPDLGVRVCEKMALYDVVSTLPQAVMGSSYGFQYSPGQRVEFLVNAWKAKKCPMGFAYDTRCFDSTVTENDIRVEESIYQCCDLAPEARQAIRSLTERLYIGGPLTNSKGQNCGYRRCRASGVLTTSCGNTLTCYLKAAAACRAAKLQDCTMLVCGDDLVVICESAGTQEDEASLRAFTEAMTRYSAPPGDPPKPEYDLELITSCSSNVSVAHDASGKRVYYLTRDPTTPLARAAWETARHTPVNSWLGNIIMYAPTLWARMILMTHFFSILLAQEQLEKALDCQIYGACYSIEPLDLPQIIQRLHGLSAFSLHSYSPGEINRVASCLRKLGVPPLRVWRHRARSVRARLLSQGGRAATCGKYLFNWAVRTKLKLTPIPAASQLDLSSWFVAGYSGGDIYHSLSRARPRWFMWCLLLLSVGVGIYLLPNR

For `COC(=O)N[C@H](C(=O)N1CCC[C@H]1c1nc(-c2ccc3c(c2)O[C@@H](c2ccccc2)n2c-3cc3cc(-c4c[nH]c([C@@H]5CCCN5C(=O)[C@@H](NC(=O)OC)C(C)C)n4)ccc32)c[nH]1)C(C)C`, the EC90 in series [1] is 6 pM; in [2] it was 120 pM.

As to `COC(=O)N[C@H](C(=O)N1CCC[C@H]1c1ncc(-c2cc(F)c3c(c2)O[C@@H](c2ccc(C4CC4)s2)n2c-3cc3cc(-c4cnc([C@@H]5CCCN5C(=O)[C@@H](NC(=O)OC)C5C[C@@H](C)O[C@@H](C)C5)[nH]4)ccc32)[nH]1)C(C)C` (stereo partly drawn), the EC90 in series [3] was 4 pM; in series [4] it was 4 pM; in [5], 25 pM; in [6], 8 pM; in series [7], 7 pM; in [8], 27 pM. In addition, in series [9], the concentration for an effect of 90% (EC90) was 5 pM. Besides, the half-life is 5.1 h in series [10] and 7.2 h in series [11]. Also, the clearance in [12] was determined as 11 mL/min/kg; in [13], 3 mL/min/kg. For the same molecule, the AUC in series [14] is 0.33 to 0.92 µM·h; in series [15], 2.42 µM·h; in [24], 1.95 µM·h; in [29], 4.08 µM·h. Moreover, the highest concentration (Cmax) in series [16] was 67 to 80 nM; in series [17], 330 nM; in series [25] it was 220 nM; in series [30], 390 nM. Besides, the concentration at 24 h in series [18] is 3 to 5 nM; in [19] it was 11 nM; in series [26], 27 nM; in series [31], 40 nM. In addition, the bioavailability in series [20] worked out at 5.9%; in [21] it was 8.5%. The Tmax was 4 h in [22], 2 h in series [27] and 6 h in [32]. For the same molecule, the results for the MRT in [23], in [28] and in series [33] were 9 h, 17 h and 11 h, respectively.

Values taken from ChEMBL document CHEMBL4177770, “Discovery of MK-6169, a Potent Pan-Genotype Hepatitis C Virus NS5A Inhibitor with Optimized Activity against Common Resistance-Associated Substitutions” (J Med Chem, 2018).
